The source made the active and inactive calls. No cut-off for these calls is given here.
Assays:
[1] = Cytotoxicity against human HL7702 cells after 48 hrs by MTT assay; type: cell-based; conditions: L02, 48 h
Outline: (§1)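 Cell lines: HepG2, A549 and MCF-7 from ATCC; SMMC-7721 hepatocellular carcinoma and QSG-7701 and HL-7702 normal human hepatocyte lines from the Type Culture Collection of the Chinese Academy of Sciences, Shanghai. Each line was exposed to compound and growth inhibition was scored; IC50 values reported as mean ± deviation.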

[2] = system: HepG2; test: Induction of apoptosis in human HepG2 cells assessed as PARP cleavage after 8 hrs by Western blotting; type: functional, cell-based
Outline: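 HepG2 cells were treated either at 5, 10 and 20 µM for 8 h, or at 4 µM for 0, 3, 6 or 12 h. PARP cleavage was then assessed.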

[3] = system: HepG2; test: Cytotoxicity against human HepG2 cells after 48 hrs by MTT assay; type: functional, cell-based; conditions: HepG2, 48 h; outline: as §1
[4] = Cytotoxicity against human QSG7701 cells after 48 hrs by MTT assay; type: cell-based; conditions: QSG7701, 48 h; outline: as §1
[5] = system: MCF7; test: Cytotoxicity against human MCF7 cells after 48 hrs by MTT assay; type: functional, cell-based; conditions: MCF7, 48 h; outline: as §1
[6] = system: SMMC-7721; test: Cytotoxicity against human SMMC7721 cells after 48 hrs by MTT assay; type: functional, cell-based; conditions: SMMC-7721, 48 h; outline: as §1
[7] = system: HepG2; test: Induction of apoptosis in human HepG2 cells assessed as cytochrome c release from mitochondria at 4 uM after 12 hrs by immunofluorescence analysis relative to control; type: functional, cell-based
Outline: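 HepG2 cells were treated at 4 µM for 12 h, then assessed for cytochrome c release from mitochondria.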

[8] = system: HepG2; test: Induction of apoptosis in human HepG2 cells assessed as caspase 3 activity at 4 uM at 12 hrs by Ac-DEVD-pNA-based colorimetric assay relative to control; type: functional
Outline: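 HepG2 cells were treated at 4 µM for 0, 3, 6 and 12 h. Caspase-3 activity was measured colorimetrically as conversion of Ac-DEVD-pNA to p-nitroaniline, using a Biovision kit per the manufacturer's protocol. Activity was expressed as fold over control.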

[9] = system: A549; test: Cytotoxicity against human A549 cells after 48 hrs by MTT assay; type: functional, cell-based; conditions: A549, 48 h; outline: as §1
[10] = system: HepG2; test: Cytotoxicity against human HepG2 cells at 100 uM after 48 hrs by MTT assay; type: functional, cell-based
[11] = system: A549; test: Cytotoxicity against human A549 cells at 100 uM after 48 hrs by MTT assay; type: functional, cell-based
[12] = system: SMMC-7721; test: Cytotoxicity against human SMMC7721 cells at 100 uM after 48 hrs by MTT assay; type: functional, cell-based
[13] = system: MCF7; test: Cytotoxicity against human MCF7 cells at 100 uM after 48 hrs by MTT assay; type: functional, cell-based

Row | Compound | IC50 [1] [µM] | Activity [2] | IC50 [3] [µM] | IC50 [4] [µM] | IC50 [5] [µM] | IC50 [6] [µM] | Activity [7] | fold change (FC) [8] | IC50 [9] [µM] | Activity [10] | Activity [11] | Activity [12] | Activity [13]
1 | C[C@@H]1[C@@H]2CC(=O)O[C@@H]2C[C@]1(C)O | 20.7 | Dose-dependent effect | 5.36 | 16.3 | 7.56 | 6.56 | Active | 6 | 5.88 |  |  |  | 
2 | C[C@@H]1[C@@H]2C(=O)O[C@@H]2C[C@]1(C)O |  |  |  |  |  |  |  |  |  | inactive | inactive | inactive | inactive

From ChEMBL document CHEMBL3259761, “Myrotheciumones: bicyclic cytotoxic lactones isolated from an endophytic fungus of Ajuga decumbens” (Bioorg Med Chem Lett, 2014)
